Data as given in ChEMBL document CHEMBL1137132, “The synthesis and SAR of 2-arylsulfanyl-phenyl piperazinyl acetic acids as glyT-1 inhibitors” (Bioorg Med Chem Lett, 2004).

Test system: Rattus norvegicus
Assay: Compound tested for increase in levels of glycine in the ventral hippocampus at a dose of 4.6 mg/kg after 60 min of s.c. administration
Type: functional
Conditions: not given
Summary of the method: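 In vivo microdialysis in freely moving rats, ventral hippocampus. Compound given subcutaneously. Extracellular glycine measured, with mean basal pre-injection values normalised to 100%; n is the number of animals.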

Row | Compound | Increase
1 | COc1ccc(Sc2ccc(Cl)cc2N2CCN(CC(=O)O)[C@H](C)C2)cc1 | 140%

Test system: not listed separately
Assay: Half-life in rat
Type: ADME
Conditions: in vivo

Row | half-life | Compound
2 | 4 h | COc1ccc(Sc2ccc(Cl)cc2N2CCN(CC(=O)O)[C@H](C)C2)cc1

Test system: not listed separately
Assay: Plasma clearance in rat
Type: ADME, organism-based
Conditions: not given

Row | clearance | Compound
3 | 6.67 mL/min/kg | COc1ccc(Sc2ccc(Cl)cc2N2CCN(CC(=O)O)[C@H](C)C2)cc1

Test system: not listed separately
Assay: Oral bioavailability in rat
Type: ADME, organism-based
Conditions: in vivo
Summary of the method: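 Rat pharmacokinetics, oral dosing as a solution.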

Row | bioavailability | Compound
4 | 100% | COc1ccc(Sc2ccc(Cl)cc2N2CCN(CC(=O)O)[C@H](C)C2)cc1

Target: T1, Sodium- and chloride-dependent glycine transporter 1 (Homo sapiens, UniProt P48067)
T1 sequence (P48067 whole entry): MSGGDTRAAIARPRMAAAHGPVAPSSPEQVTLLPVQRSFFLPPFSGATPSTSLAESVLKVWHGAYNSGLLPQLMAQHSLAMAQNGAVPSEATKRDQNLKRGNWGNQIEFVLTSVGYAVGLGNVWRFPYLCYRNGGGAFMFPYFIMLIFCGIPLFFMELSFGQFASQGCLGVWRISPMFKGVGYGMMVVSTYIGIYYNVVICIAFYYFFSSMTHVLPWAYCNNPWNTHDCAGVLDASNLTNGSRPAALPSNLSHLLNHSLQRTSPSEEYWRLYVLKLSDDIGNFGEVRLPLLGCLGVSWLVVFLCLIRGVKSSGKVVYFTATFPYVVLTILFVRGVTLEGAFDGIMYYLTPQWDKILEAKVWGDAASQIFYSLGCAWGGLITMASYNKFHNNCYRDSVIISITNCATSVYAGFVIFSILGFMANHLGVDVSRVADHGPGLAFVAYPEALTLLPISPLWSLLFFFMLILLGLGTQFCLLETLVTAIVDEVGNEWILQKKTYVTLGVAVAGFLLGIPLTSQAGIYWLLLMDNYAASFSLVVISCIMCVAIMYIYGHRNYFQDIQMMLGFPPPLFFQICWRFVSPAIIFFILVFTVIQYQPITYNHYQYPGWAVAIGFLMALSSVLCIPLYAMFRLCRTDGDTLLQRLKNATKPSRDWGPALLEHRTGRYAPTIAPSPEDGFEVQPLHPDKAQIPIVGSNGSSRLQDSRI
Assay: Inhibition of uptake of [3H]-glycine into cells transfected with human GlyT-1b transporter
Conditions: not given

Row | Compound | IC50
5 | CC1CN(c2ccccc2Sc2ccccc2)C(C)CN1CC(=O)O (stereo not drawn) | 2.9 µM
6 | COc1ccc(Sc2ccccc2N2C[C@@H](C)N(CC(=O)O)C[C@H]2C)cc1 | 16 µM
7 | COc1ccc(Sc2ccccc2N2C[C@H](C)N(CC(=O)O)C[C@H]2C)cc1 | 53 µM
8 | CC1CN(c2ccccc2Sc2ccc(O)cc2)C(C)CN1CC(=O)O (stereo not drawn) | 3.6 µM
9 | COc1ccc(Sc2ccccc2N2CCN(CC(=O)O)C(C)(C)C2)cc1 | 1.5 µM
10 | COc1ccc(Sc2ccc(OC)cc2N2CC(C)N(CC(=O)O)CC2C)cc1 (stereo not drawn) | > 50 µM
11 | COc1ccc(Sc2ccccc2N2CCN(CC(=O)O)CC2)cc1 | > 10 µM
12 | COc1ccc(Sc2ccc(Cl)cc2N2CC(C)N(CC(=O)O)CC2C)cc1 (stereo not drawn) | 1.7 µM
13 | COc1ccc(Sc2ccc(OC)cc2N2CCN(CC(=O)O)C(C)C2)cc1 (stereo not drawn) | 4.6 µM
14 | CC1CN(c2ccccc2Sc2ccc(-c3ccccc3)cc2)C(C)CN1CC(=O)O (stereo not drawn) | > 10 µM
15 | COc1ccc(Sc2ccccc2N2CCN(CC(=O)O)C(C)C2)cc1 (stereo not drawn) | 1.7 µM
16 | CC(=O)Nc1ccc(Sc2ccccc2N2CC(C)N(CC(=O)O)CC2C)cc1 (stereo not drawn) | 22 µM
17 | COc1ccc(Sc2ccccc2N2C[C@H](C)N(CC(=O)O)C[C@@H]2C)cc1 | 18 µM
18 | COc1ccc(Sc2ccccc2N2CCN(CC(=O)O)CC2C)cc1 (stereo not drawn) | > 10 µM
19 | CC1CN(c2ccccc2Sc2ccc(F)cc2)C(C)CN1CC(=O)O (stereo not drawn) | 1.9 µM
20 | COc1ccc(Sc2ccc(C)cc2N2CCN(CC(=O)O)C(C)C2)cc1 (stereo not drawn) | 1.6 µM

Compounds with a lower IC50, results first:

Row | IC50 | Compound
21 | 0.55 µM | Cc1ccc(Sc2ccccc2N2CC(C)N(CC(=O)O)CC2C)cc1 (stereo not drawn)
22 | 0.29 µM | COc1ccc(Sc2ccc(Cl)cc2N2CCN(CC(=O)O)C(C)C2)cc1 (stereo not drawn)
23 | 0.58 µM | COc1ccc(Sc2ccccc2N2CC(C)N(CC(=O)O)CC2C)cc1 (stereo not drawn)
24 | 1.4 µM | COc1ccc(Sc2ccc(Cl)cc2N2CCN(CC(=O)O)[C@@H](C)C2)cc1
25 | 0.36 µM | CC1CN(c2ccccc2Sc2ccc(Cl)cc2)C(C)CN1CC(=O)O (stereo not drawn)
26 | 0.32 µM | CN(CC[C@@H](Oc1ccc(C(F)(F)F)cc1)c1ccccc1)CC(=O)O
27 | 0.15 µM | COc1ccc(Sc2ccc(Cl)cc2N2CCN(CC(=O)O)[C@H](C)C2)cc1
28 | 0.16 µM | COc1ccc(Sc2ccccc2N2C[C@@H](C)N(CC(=O)O)C[C@@H]2C)cc1
